# Results taken from paper PMC6800822 (Bioconjugate chemistry, 2019).
# Square brackets hold non-standard residues; d marks the D form. Peptide text beside a SMILES is read from it. * marks the point of attachment. Acetyl(thymin-1-yl) = Cc1cn(CC(=O)*)c(=O)[nH]c1=O; NBD = O=[N+]([O-])c1ccc(*)c2nonc12
# Experiments:
# [1] = format: cell-based
# T98G cells [2] = test: Cellular uptake and distribution by fluorescence imaging; format: cell-based
# Summary of the method: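 T98G cells incubated with the test peptide at 100 or 200 μM and imaged by confocal fluorescence microscopy after 2 h. Counterstains used: Hoechst 33342 for nuclei, fibrillarin immunofluorescence for nucleoli, and ER Tracker. Localisation to lysosomes was also assessed.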
# [3] = CD spectra, secondary structure inferred by DichroWeb; format: physicochemical; details: 200 μM
# [4] = system: phospho-Ser139-H2AX (γH2AX); test: Immunofluorescence of γH2AX; format: cell-based; details: T98G cells, 200 μM, 2 h
# [5] = system: RNA extracted from T98G cells; test: Interaction with total RNA extracted from T98G cells in PBS buffer
# HeLa = test: Nucleolus targeting in HeLa cells; format: cell-based
# MES-SA/Dx5 = test: Nucleolus targeting in MES-SA/Dx5 cells; format: cell-based
# Saos-2 = test: Nucleolus targeting in Saos-2 cells; format: cell-based
# T98G cells [6] = details: 50 uM; cited from earlier work
smiles,measurement,setting,value
Cc1cn(CC(=O)N[C@H](Cc2ccccc2)C(=O)N[C@H](Cc2ccccc2)C(=O)N[C@H](CCCCN)C(=O)N[C@H](CCCCN)C(=O)N[C@H](Cc2ccccc2)C(=O)N[C@H](CCCCN)C(=O)N[C@H](CC(C)C)C(=O)N[C@H](CCCCN)C(=O)N[C@H](CC(C)C)C(=O)N[C@H](CCCCNc2ccc([N+](=O)[O-])c3nonc23)C(=O)O)c(=O)[nH]c1=O [D-1] ({Acetyl(thymin-1-yl)}-[dF][dF][dK][dK][dF][dK][dL][dK][dL][dK](NBD)-OH; N-terminus and C-terminus assumed),IC50,[1],86.2 µM
same,Cell entry,"T98G cells [2]; 100 μM, fluorescence imaging",hardly enters the cells
same,Cellular distribution,"T98G cells [2]; 200 μM, 2 h, fluorescence imaging",bright fluorescent puncta in cell nucleus
same,Lysosomal localisation,"T98G cells [2]; 200 μM, fluorescence imaging",only slightly localized in the lysosome
same,Cellular uptake at 4 °C,"T98G cells [2]; 4 °C, 1 h",hardly exhibit any fluorescence
same,unordered structures content,[3],28%
same,α-helix content,[3],36%
same,β-sheet content,[3],13%
same,β-turns content,[3],23%
same,γH2AX foci formation (DNA damage),[4],leads to γH2AX foci formation
same,Interaction with RNA,[5],form precipitates that resist ribonuclease
same,Nucleolus targeting,HeLa,able to target nucleoli
same,Nucleolus targeting,MES-SA/Dx5,able to target nucleoli
same,Nucleolus targeting,Saos-2,able to target nucleoli
same,Effect on cells at low concentration,T98G cells [6],innocuous to the cells
